The source of these data is ChEMBL document CHEMBL1687903, “Claurailas A-D, cytotoxic carbazole alkaloids from the roots of Clausena harmandiana” (J Nat Prod, 2011).

Assay [1] deals with NCI-H187. As to the kind of experiment: Cytotoxicity against human NCI-H187 by resazurin microplate assay. Type of assay: functional, cell-based. The method in brief:
(§1)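 Resazurin microplate assay (REMA) on human epidermoid carcinoma KB and human small cell lung cancer NCI-H187 lines, with ellipticine as reference substance. Activity reported as IC50 in μM.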
For orientation: Resazurin is reduced to fluorescent resorufin, in cell work by metabolically active cells.

For assay [2], the system named is KB. As to the kind of experiment: Cytotoxicity against human KB cells by resazurin microplate assay. It is filed as functional, cell-based. Put shortly: as §1
Assay [3] has as its system Vero. As to the kind of experiment: Cytotoxicity against african green monkey Vero cells by green fluorescent protein microplate assay. Type of assay: cell-based. To be noted: Chlorocebus sabaeus. The method in brief: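 Green fluorescent protein-based assay on Vero cells (African green monkey kidney), used as the normal-cell counterscreen, with ellipticine as reference substance. Activity reported as IC50 in μM.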

Where only a bound is given, the exact number is not on record here.

`COc1cc(C=O)cc2c1[nH]c1ccccc12` [MURRAYANINE]: the IC50 in assay [1] is 11.5 µM; in assay [2], 72.2 µM; in assay [3], above 200 µM.

In the case of `COc1ccc2c(c1)[nH]c1c(O)cc(C=O)cc12`, the IC50 in assay [1] stood at 10.4 µM; in assay [2], 10.7 µM; in assay [3], 180 µM.

As for `CC1(C)C=Cc2c(ccc3[nH]c4cc(O)c(C=O)cc4c23)O1` [CLAURAILAS D], the IC50 came out at 7.54 µM in assay [1], 30.6 µM in assay [2] and 29.4 µM in assay [3].

In the case of `COC(=O)c1cc(O)c2[nH]c3ccccc3c2c1` [CLAUSINE E], the IC50 came to 94.6 µM in assay [1], 108 µM in assay [2] and 152 µM in assay [3].

For `O=Cc1cc(O)c2[nH]c3ccccc3c2c1` [O-DEMETHYLMURRAYANINE], the figures for the IC50 in assay [1], in assay [2] and in assay [3] were 19.2 µM, 5.49 µM and 104 µM, respectively.

As for `COc1ccc2c(c1)[nH]c1c(OC)cc(C=O)cc12` [CLAURAILAS A], the IC50 in assay [1] was 13.5 µM; in assay [2] it was above 200 µM; in assay [3], above 200 µM.

In the case of `COc1c2c(cc3oc(=O)ccc13)OC(C)(C)C=C2` [XANTHOXYLETIN], the IC50 in assay [1] is above 200 µM; in assay [2], 133 µM; in assay [3] it was above 200 µM.

`COc1ccc2c(c1)[nH]c1cc(OC)c(C(=O)O)cc12` [CLAUSINE K]: the IC50 was 139 µM in assay [1], above 200 µM in assay [2] and 178 µM in assay [3].

On to `Cc1cc2c([nH]c3ccccc32)c2c1OC(C)(C)C=C2` [GRINIMIBINE], for which the values for the IC50 in assay [1], in assay [2] and in assay [3] were 22.4 µM, 7.02 µM and above 200 µM, respectively.

With `C=CC(C)(C)c1c2c(c(OC)c3ccc(=O)oc13)C=CC(C)(C)O2` [DENTATIN], the IC50 in assay [1] was 45.4 µM; in assay [2] it was 114 µM; in assay [3], above 200 µM.

In the case of `COc1ccc2c(c1)[nH]c1cc(OC)c(C=O)cc12` [LANSINE], the IC50 in assay [1] is 102 µM; in assay [2], above 200 µM; in assay [3], above 200 µM.

In the case of `C=CC(C)(C)c1c2c(c(O)c3ccc(=O)oc13)C=CC(C)(C)O2` [NORDENTATIN], the values for the IC50 in assay [1], in assay [2] and in assay [3] were 11.8 µM, 20.6 µM and 56.4 µM, respectively.

Take `O=Cc1cc2c(cc1O)[nH]c1cc(O)ccc12` [CLAUSINE O]: the IC50 in assay [1] was determined as 74.7 µM; in assay [2] it was 59.6 µM; in assay [3] it was 64.6 µM.

Regarding `CC(C)=CCc1c(O)c(C=O)cc2c1[nH]c1cc(O)ccc12` [7-HYDROXYHEPTAPHYLLINE], the IC50 was determined as 14.6 µM in assay [1], 27.9 µM in assay [2] and 41.2 µM in assay [3].

For `COc1ccc2c(c1)[nH]c1c(CC=C(C)C)c(O)c(C=O)cc12`, the IC50 is 1.68 µM in assay [1], 2.75 µM in assay [2] and above 200 µM in assay [3].

`COC(=O)c1ccc2[nH]c3ccc4c(c3c2c1)C=CC(C)(C)O4` [CLAURAILAS C]: the IC50 in assay [1], in assay [2] and in assay [3] was above 200 µM each time.

With `CC(C)=CCc1c(O)c(C=O)cc2c1[nH]c1ccccc12` [HEPTAPHYLLINE], the IC50 in assay [1] worked out at 1.32 µM; in assay [2], 1.61 µM; in assay [3], 92.5 µM.

As to `Cc1cc2c([nH]c3c(O)cccc32)c2c1OC(C)(C)C=C2` [CLAURAILAS B], the IC50 in assay [1], in assay [2] and in assay [3] was above 200 µM each time.

For the compound `Cc1c2ccncc2c(C)c2c1[nH]c1ccccc12` [ELLIPTECINE], the IC50 was 2.76 µM in assay [1] and 3.82 µM in assay [3].

One may read the IC50 as the midpoint of a concentration-inhibition curve.
